Results reported in ChEMBL document CHEMBL3108706, “Design, synthesis, and biological activity of novel dicoumarol glucagon-like peptide 1 conjugates” (J Med Chem, 2013).
Each block holds one compound with its values, some of them ahead of it. Calls of active or inactive are those of the source. No cut-off for these calls is given here.

Legend:
[1] = tested on: Rattus norvegicus; assay: Antidiabetic activity in Sprague-Dawley rat assessed as increase of plasma insulin level at 25 nmol/kg, ip administered 0.5 hrs prior to glucose challenge measured at 15 mins by ELISA; format: functional
[2] = tested on: Mus musculus; assay: Antidiabetic activity in C57BL/6J-m+/+Leprdb (db/db) mouse assessed as reduction of blood glucose AUC (0 to 48 hrs) at 25 nmol/kg, ip administered for 0.5 hrs; format: functional, organism-based
Method in brief: (§1)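 Non-fasted male db/db mice (7 weeks, free access to food and water) got a single ip injection (25 or 150 nmol/kg) or saline. Mean ± SD, n = 6.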

[3] = Elimination half life in Sprague-Dawley rat at 15 nmol/kg, sc by LC-MS/MS analysis; format: ADME, organism-based; conditions: in vivo, read-out: beta t1/2 (converted)
[4] = tested on: Mus musculus; assay: Hypoglycemic activity in C57BL/6J-m+/+Leprdb (db/db) mouse assessed as time required to reduce plasma glucose level below 8.35 mM at 150 nmol/kg, ip administered for 0.5 hrs; format: functional
Method in brief: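 Non-fasted male db/db mice (7 weeks, free access to food and water) got a single ip injection (25 or 150 nmol/kg) or saline. Glucose AUC0−48h and the time for glucose to return below 8.35 mM were derived. Mean ± SD, n = 6.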

[5] = tested on: Rattus norvegicus; assay: Anticoagulant activity in Sprague-Dawley rat assessed as activated […] time at 150 nmol/kg, iv administered for 6 days measured on day 7 by coagulometric analysis (reference value: 26.5 +/- 0.81 secs); format: functional
[6] = tested on: Mus musculus; assay: Antidiabetic activity in C57BL/6J-m+/+Leprdb (db/db) mouse assessed as reduction of blood glucose level at 50 nmol/kg, ip qd administered for 49 days followed by glucose challenge on day 52 measured after 120 mins post glucose challenge by IPGTT; format: functional, organism-based
Method in brief: (§2)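 Mice from the 49-day once-daily ip dosing study (db/db, n = 8/group) were tested by IPGTT on day 0 and day 52, 3 days after the last dose. They were fasted 18 h, challenged ip with 1 g/kg glucose, and tail-vein glucose was read with a meter at 0, 15, 30, 45, 60, 90 and 120 min.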

[7] = Mean residence time in Sprague-Dawley rat at 15 nmol/kg, sc by LC-MS/MS analysis; format: ADME, organism-based; conditions: in vivo
[8] = tested on: Mus musculus; assay: Antidiabetic activity in C57BL/6J-m+/+Leprdb (db/db) mouse assessed as reduction of HbA1c level at 25 to 50 nmol/kg, ip qd measured over 7 weeks of drug treatment; format: functional, organism-based
Method in brief: (§3)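 Male and female db/db mice (6 weeks, n = 8/group) were matched on HbA1c and given ip injections once daily for 49 days (25 or 50 nmol/kg; comparator 25 nmol/kg; saline controls). Wild-type C57BL/6 littermates served for normalization. HbA1c was measured weekly and body weight daily.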

[9] = tested on: Mus musculus; assay: Hypoglycemic activity in C57BL/6J-m+/+Leprdb (db/db) mouse assessed as reduction of plasma glucose level at 25 nmol/kg, ip administered 0.5 hrs prior to glucose challenge measured at 21.5 to 24 hrs by IPGTT; format: functional, organism-based
[10] = tested on: Mus musculus; assay: Hypoglycemic activity in C57BL/6J-m+/+Leprdb (db/db) mouse assessed as time required to reduce plasma glucose level below 8.35 mM at 25 nmol/kg, ip administered for 0.5 hrs; format: functional; method in brief: as §1
[11] = tested on: Mus musculus; assay: Hypoglycemic activity in C57BL/6J-m+/+Leprdb (db/db) mouse assessed as reduction of plasma glucose level at 25 nmol/kg, ip administered 0.5 hrs prior to glucose challenge measured at 21.5 hrs by IPGTT (reference value: >30 mM); format: functional
[12] = tested on: Rattus norvegicus; assay: Anticoagulant activity in Sprague-Dawley rat assessed as thombin time at 150 nmol/kg, iv administered for 6 days measured on day 7 by coagulometric analysis (reference value: 19.38 +/- 0.72 secs); format: functional
[13] = tested on: Mus musculus; assay: Antidiabetic activity in C57BL/6J-m+/+Leprdb (db/db) mouse assessed as reduction of blood glucose level at 25 nmol/kg, ip qd administered for 49 days followed by glucose challenge on day 52 measured after 120 mins post glucose challenge by IPGTT; format: functional, organism-based; method in brief: as §2
[14] = target: Glucagon-like peptide 1 receptor (Homo sapiens, UniProt P43220); assay: Activation of human GLP-1 receptor overexpressed in HEK293 cells assessed as cAMP accumulation after 20 mins by HTRF assay; format: functional, cell-based
[15] = tested on: Mus musculus; assay: Antidiabetic activity in C57BL/6J-m+/+Leprdb (db/db) mouse assessed as reduction of blood glucose level at 25 nmol/kg, ip qd administered for 49 days followed by glucose challenge on day 52 measured up to 90 mins post glucose challenge by IPGTT; format: functional, organism-based; method in brief: as §2
[16] = tested on: Rattus norvegicus; assay: Anticoagulant activity in Sprague-Dawley rat assessed as prothombin time at 25 nmol/kg, iv administered for 6 days measured on day 7 by coagulometric analysis (reference value: 13.5 +/- 0.32 secs); format: functional
[17] = tested on: Mus musculus; assay: Hypoglycemic activity in C57BL/6J-m+/+Leprdb (db/db) mouse assessed as reduction of plasma glucose level at 25 nmol/kg, ip administered 0.5 hrs prior to glucose challenge measured after 18 to 21 hrs by IPGTT (reference value: >30 mM); format: functional
[18] = Tmax in Sprague-Dawley rat at 15 nmol/kg, sc by LC-MS/MS analysis; format: ADME, organism-based; conditions: in vivo
[19] = tested on: Rattus norvegicus; assay: Anticoagulant activity in Sprague-Dawley rat assessed as prothombin time at 150 nmol/kg, iv administered for 6 days measured on day 7 by coagulometric analysis (reference value: 13.5 +/- 0.32 secs); format: functional
[20] = Cmax in Sprague-Dawley rat at 15 nmol/kg, sc by LC-MS/MS analysis; format: ADME, organism-based; design: dose 15 nmol/kg, route subcutaneous; conditions: in vivo
[21] = tested on: Rattus norvegicus; assay: Antidiabetic activity in Sprague-Dawley rat assessed as reduction of plasma glucose level at 25 nmol/kg, ip administered 0.5 hrs prior to glucose challenge by OGTT (reference value: 13.32 +/- 1.84 mM); format: functional
[22] = tested on: Rattus norvegicus; assay: Anticoagulant activity in Sprague-Dawley rat assessed as thombin time at 25 nmol/kg, iv administered for 6 days measured on day 7 by coagulometric analysis (reference value: 19.38 +/- 0.72 secs); format: functional
[23] = tested on: Mus musculus; assay: Antidiabetic activity in ip dosed C57BL/6J-m+/+Leprdb (db/db) mouse assessed as suppression of body weight gain administered as qd measured over 7 weeks of drug treatment; format: functional, organism-based; method in brief: as §3
[24] = Half life in Sprague-Dawley rat plasma at 1000 ng/mL by LC-MS/MS analysis; format: ADME, cell-free
[25] = tested on: Rattus norvegicus; assay: Anticoagulant activity in Sprague-Dawley rat assessed as activated […] time at 25 nmol/kg, iv administered for 6 days measured on day 7 by coagulometric analysis (reference value: 26.5 +/- 0.81 secs); format: functional
[26] = tested on: Rattus norvegicus; assay: Antidiabetic activity in Sprague-Dawley rat assessed as increase of plasma insulin level at 25 nmol/kg, ip administered 0.5 hrs prior to glucose challenge measured for 120 mins by ELISA; format: functional, organism-based
Method in brief: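 SD rats (200−250 g, n = 6/group) were fasted 12 h and given compound ip (25 nmol/kg) or saline 0.5 h before oral glucose (10 g/kg). Tail-vein blood glucose was read with a meter at −30, 0, 15, 30, 45, 60, 90, 120 and 180 min. Insulin was measured by rat insulin ELISA. Mean ± SD.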

[27] = target: albumin (Homo sapiens, UniProt P02768); assay: Binding affinity to human serum albumin at 100 ug/mL after 3 hrs relative to control; format: ADME; conditions: read-out: PB (converted)
Method in brief: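 Peptide at 100 μg/mL in PBS (50 μL) was incubated with HSA-conjugated Sepharose resin for 3 h at 25 °C, then centrifuged (1000 rpm, 10 min). Unbound peptide in the supernatant was quantified by micro BCA assay. Nonspecific adsorption was corrected with NHS-inactivated, albumin-free resin.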

[28] = tested on: Rattus norvegicus; assay: AUC (0 to infinity) in Sprague-Dawley rat at 15 nmol/kg, sc by LC-MS/MS analysis; format: ADME, organism-based, Plasma; design: dose 15 nmol/kg, route subcutaneous, time infinity; conditions: in vivo
[29] = tested on: Mus musculus; assay: Hypoglycemic activity in C57BL/6J-m+/+Leprdb (db/db) mouse assessed as reduction of plasma glucose level at 25 nmol/kg, ip administered 0.5 hrs prior to glucose challenge measured up to 17 hrs by IPGTT (reference value: >30 mM); format: functional
[30] = tested on: Rattus norvegicus; assay: Antidiabetic activity in Sprague-Dawley rat assessed as reduction of plasma glucose level at 25 nmol/kg, ip administered 0.5 hrs prior to glucose challenge measured at 15 to 60 mins by OGTT; format: functional, organism-based
[31] = tested on: Mus musculus; assay: Antidiabetic activity in C57BL/6J-m+/+Leprdb (db/db) mouse assessed as reduction of blood glucose level at 50 nmol/kg, ip qd administered for 49 days followed by glucose challenge on day 52 measured up to 90 mins post glucose challenge by IPGTT; format: functional, organism-based; method in brief: as §2
[32] = tested on: Rattus norvegicus; assay: Antidiabetic activity in Sprague-Dawley rat assessed as increase of plasma insulin level at 25 nmol/kg, ip administered 0.5 hrs prior to glucose challenge measured at 45 mins by ELISA; format: functional
[33] = tested on: Rattus norvegicus; assay: Anticoagulant activity in Sprague-Dawley rat assessed as thombin time at 1 umol/kg, iv administered for 6 days measured on day 7 by coagulometric analysis (reference value: 19.38 +/- 0.72 secs); format: functional
[34] = tested on: Rattus norvegicus; assay: Anticoagulant activity in Sprague-Dawley rat assessed as prothombin time at 1 umol/kg, iv administered for 6 days measured on day 7 by coagulometric analysis (reference value: 13.5 +/- 0.32 secs); format: functional
[35] = tested on: Rattus norvegicus; assay: Anticoagulant activity in Sprague-Dawley rat assessed as activated […] time at 1 umol/kg, iv administered for 6 days measured on day 7 by coagulometric analysis (reference value: 26.5 +/- 0.81 secs); format: functional

Sequence of Glucagon-like peptide 1 receptor (P43220 whole entry): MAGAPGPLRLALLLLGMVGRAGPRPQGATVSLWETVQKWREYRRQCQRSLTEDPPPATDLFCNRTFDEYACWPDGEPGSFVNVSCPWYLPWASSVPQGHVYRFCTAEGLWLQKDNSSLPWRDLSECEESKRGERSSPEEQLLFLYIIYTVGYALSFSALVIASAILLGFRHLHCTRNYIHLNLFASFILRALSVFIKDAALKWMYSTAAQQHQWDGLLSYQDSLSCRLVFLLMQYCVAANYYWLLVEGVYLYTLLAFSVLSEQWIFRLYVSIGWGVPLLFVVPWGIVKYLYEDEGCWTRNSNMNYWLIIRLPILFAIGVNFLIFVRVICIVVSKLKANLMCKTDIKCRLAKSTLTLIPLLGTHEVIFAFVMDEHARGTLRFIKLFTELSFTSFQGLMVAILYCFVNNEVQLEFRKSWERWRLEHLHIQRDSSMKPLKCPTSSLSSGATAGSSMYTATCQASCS
Sequence of albumin (P02768 whole entry): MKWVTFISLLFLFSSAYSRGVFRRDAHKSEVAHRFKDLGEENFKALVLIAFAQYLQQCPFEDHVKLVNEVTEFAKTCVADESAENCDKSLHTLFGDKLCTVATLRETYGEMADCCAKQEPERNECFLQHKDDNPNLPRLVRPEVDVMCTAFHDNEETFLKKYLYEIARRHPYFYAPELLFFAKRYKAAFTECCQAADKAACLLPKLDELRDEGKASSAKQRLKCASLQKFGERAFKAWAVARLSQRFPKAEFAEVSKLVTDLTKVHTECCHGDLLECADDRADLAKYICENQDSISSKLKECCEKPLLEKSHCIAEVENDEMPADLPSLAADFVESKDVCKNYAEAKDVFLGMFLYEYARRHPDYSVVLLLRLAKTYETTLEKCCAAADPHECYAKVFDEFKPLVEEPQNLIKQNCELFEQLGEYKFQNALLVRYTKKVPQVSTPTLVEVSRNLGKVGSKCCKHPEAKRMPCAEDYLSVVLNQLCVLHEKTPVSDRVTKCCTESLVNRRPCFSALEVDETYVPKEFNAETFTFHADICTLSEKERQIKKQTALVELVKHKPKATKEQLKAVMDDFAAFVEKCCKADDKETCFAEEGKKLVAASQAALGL

half-life [3]: 22.1 h
MRT [7]: 33.8 h
EC50 [14]: 0.0368 nM
Tmax [18]: 1.82 h
Cmax [20]: 880 ng/mL
half-life at 1000 ng/mL [24]: 67.9 h
fraction unbound at 3 h, 100 ug/mL [27]: 0.036
AUC [28]: 40600 ng·h/mL
Compound: CC[C@H](C)[C@H](NC(=O)[C@H](Cc1ccccc1)NC(=O)[C@H](CCC(=O)O)NC(=O)[C@H](CCCCN)NC(=O)[C@H](C)NC(=O)[C@H](C)NC(=O)[C@H](CCC(N)=O)NC(=O)CNC(=O)[C@H](CCC(=O)O)NC(=O)[C@H](CC(C)C)NC(=O)[C@H](Cc1ccc(O)cc1)NC(=O)[C@H](CO)NC(=O)[C@H](CSC1CC(=O)N(CCCCCCCCCCCC(=O)Nc2ccc(C(c3c(O)c4ccccc4oc3=O)c3c(O)c4ccccc4oc3=O)cc2)C1=O)NC(=O)[C@@H](NC(=O)[C@H](CC(=O)O)NC(=O)[C@H](CO)NC(=O)[C@@H](NC(=O)[C@H](Cc1ccccc1)NC(=O)[C@@H](NC(=O)CNC(=O)[C@H](CCC(=O)O)NC(=O)CNC(=O)[C@@H](N)Cc1cnc[nH]1)[C@@H](C)O)[C@@H](C)O)C(C)C)C(=O)N[C@@H](C)C(=O)N[C@@H](Cc1c[nH]c2ccccc12)C(=O)N[C@@H](CC(C)C)C(=O)N[C@H](C(=O)N[C@@H](CCCCN)C(=O)NCC(=O)N[C@@H](CCCNC(=N)N)C(N)=O)C(C)C (stereo not given in full)
Activity [1]: 1274.72 pM
Activity [2]: Active
Time [4]: 35.8 h
APTT [5]: 26.38 s
Activity [6]: inactive
Activity [8]: Active
Activity [9]: Active
Time [10]: 24.7 h
Activity [11]: 13.8 mM
TT [12]: 19.49 s
Activity [13]: inactive
Activity [15]: Active
PT [16]: 13.39 s
Activity [17]: <16 mM
PT [19]: 13.55 s
Activity [21]: 6.9 mM
TT [22]: 19.63 s
Activity [23]: Dose-dependent effect
APTT [25]: 26.39 s
Activity [26]: Active
Activity [29]: <12 mM
Activity [30]: Active
Activity [31]: Active
Activity [32]: 582.08 pM

Compound: O=c1oc2ccccc2c(O)c1Cc1c(O)c2ccccc2oc1=O [DICUMAROL]
TT [33]: 36.85 s
PT [34]: 25.22 s
APTT [35]: 56.36 s
